Series [1] deals with T1, CYP2E1 (Homo sapiens, UniProt P05181). As to the kind of experiment: Extended CYP2E1-pNP inhibition profiling. Type of series: biochemical. The settings on record: additive up to 50 µmol/L.
Target sequence in this assay (P05181 whole entry): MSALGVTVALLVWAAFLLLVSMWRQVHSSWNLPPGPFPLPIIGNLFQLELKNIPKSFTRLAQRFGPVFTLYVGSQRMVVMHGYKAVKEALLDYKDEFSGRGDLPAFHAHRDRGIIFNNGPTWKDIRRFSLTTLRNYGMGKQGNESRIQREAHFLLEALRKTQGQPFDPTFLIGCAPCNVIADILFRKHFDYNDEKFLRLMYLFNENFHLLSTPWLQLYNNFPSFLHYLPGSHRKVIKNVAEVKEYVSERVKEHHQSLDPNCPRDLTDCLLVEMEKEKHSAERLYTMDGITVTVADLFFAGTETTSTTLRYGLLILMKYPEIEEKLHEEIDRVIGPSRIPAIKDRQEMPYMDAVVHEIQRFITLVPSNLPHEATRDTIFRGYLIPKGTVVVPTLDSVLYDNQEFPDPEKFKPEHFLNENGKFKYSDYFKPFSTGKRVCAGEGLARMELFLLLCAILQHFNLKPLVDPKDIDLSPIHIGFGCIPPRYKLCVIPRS
Target sequence in this assay (P16435 2-677 partner): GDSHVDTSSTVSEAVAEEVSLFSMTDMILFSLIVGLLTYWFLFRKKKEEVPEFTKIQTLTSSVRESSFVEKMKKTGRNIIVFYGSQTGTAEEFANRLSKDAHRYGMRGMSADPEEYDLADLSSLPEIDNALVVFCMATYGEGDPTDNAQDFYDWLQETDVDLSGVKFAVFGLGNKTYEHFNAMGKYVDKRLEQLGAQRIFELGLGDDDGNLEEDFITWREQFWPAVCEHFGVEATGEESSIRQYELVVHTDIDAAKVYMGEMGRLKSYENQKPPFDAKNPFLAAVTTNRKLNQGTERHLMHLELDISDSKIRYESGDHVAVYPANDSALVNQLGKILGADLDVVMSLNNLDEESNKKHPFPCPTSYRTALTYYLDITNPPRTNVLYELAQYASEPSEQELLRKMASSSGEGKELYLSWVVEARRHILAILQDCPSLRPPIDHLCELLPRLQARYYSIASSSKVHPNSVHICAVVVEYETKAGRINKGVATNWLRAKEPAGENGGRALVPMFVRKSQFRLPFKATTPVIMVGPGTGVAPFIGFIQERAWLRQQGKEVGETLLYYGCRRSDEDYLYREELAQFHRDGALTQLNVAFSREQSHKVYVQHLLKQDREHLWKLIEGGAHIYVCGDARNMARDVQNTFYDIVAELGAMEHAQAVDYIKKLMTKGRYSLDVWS
Target sequence in this assay (P00167 2-134 partner): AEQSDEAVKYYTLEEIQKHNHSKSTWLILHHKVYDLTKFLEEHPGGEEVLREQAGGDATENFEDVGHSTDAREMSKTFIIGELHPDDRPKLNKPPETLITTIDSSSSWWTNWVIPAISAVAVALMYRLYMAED
The subject of series [2] is Escherichia coli DH5α. As to the kind of experiment: Growth of E coli DH5α transformed with pBTR1. Type of series: cell-based. The settings on record: 4 hours, control = 100.
For a further series, the system named is E coli DH5α. Briefly: Growth. Type of series: cell-based, Escherichia coli.
Another series deals with B megaterium MTCC 428. Briefly: Growth. Type of series: cell-based, Bacillus megaterium.
The subject of series [3] is Escherichia coli DH5α. The settings on record: 6 hours, control = 100.
Series [4] addresses T1, CYP2E1. As to the kind of experiment: CYP2E1 baculosome pNP hydroxylation. The settings on record: for Effect on pNC formation: earlier time (10 minutes). Type of series: biochemical.
Target sequence in this assay (P05181 whole entry): as the sequence (P05181 whole entry) above
Series [5] deals with T1, CYP2E1. Briefly: Simulation of hydroxylating activities of CYP2E1 with DROS. The settings on record: after 10 minutes; for Concentration of hydroxylated product, Control, Cyt b 5 + pNP: Cyt b5, without CYP2E1; for Concentration of hydroxylated product, CYP2E1, pNP: pNP 25 µmol/L, with CYP2E1; for Concentration of hydroxylated product, CYP2E1, Cyt b 5 + pNP: with CYP2E1 and Cyt b5; for Concentration of hydroxylated product, Control, pNP: without CYP2E1. Type of series: biochemical. The gist of the method: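 Reconstituted hydroxylation with diffusible oxygen species used initial pNP 25 µmol/L, DLPC 20 µmol/L and CYP2E1 100 nmol/L (omitted in controls). When present: NADPH 200 µmol/L, CPR 200 nmol/L, Cyt b5 200 nmol/L, H2O2 32 µmol/L, or KO2 ≤16 µmol/L. KO2 was added from a DMSO/15-crown ether substock, giving ~1% DMSO/crown ether in the reaction. Hydroxylated product (nmol/L) was measured after 10 min.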
Target sequence in this assay (P05181 whole entry): as above
Target sequence in this assay (P16435 2-677 partner): as the sequence (P16435 2-677 partner) above
Target sequence in this assay (P00167 2-134 partner): as the sequence (P00167 2-134 partner) above

Series [6] concerns CYP2E1. The settings on record: enzyme taken at 0.1 µmol/L; cited from earlier work.

Where two headings read alike, the source gives them in different places. Marks after values point to notes of the source that are not given here.

For the molecule `Cn1c(=O)[nH]c(=O)c2[nH]cnc21` [3-Methylxanthine (MetXan), 3-Methylxanthine], the “Effect on pNP reactions” value at CYP2E1 [1] is on record as “did not significantly perturb/inhibit”.

`Nc1nc[nH]n1` [Amitrol, amitrol]: the Relative growth density is on record as 60 (9) in the series on Escherichia coli DH5α [2] (amitrol 10^−3 M, + IPTG); 94 (4) in the series on Escherichia coli DH5α [2] (amitrol 10^−3 M, − IPTG); 70 (6) in the series on Escherichia coli DH5α [2] (amitrol 10^−6 M, + IPTG); 103 (10) in the series on Escherichia coli DH5α [2] (amitrol 10^−6 M, − IPTG); 63 (5) in the series on Escherichia coli DH5α [2] (amitrol 10^−9 M, + IPTG); 103 (3) in the series with Escherichia coli DH5α [2] (amitrol 10^−9 M, − IPTG). The Relative growth density was 51 (4) in the series on Escherichia coli DH5α [2] (amitrol 10^−12 M, + IPTG) and 50 (2) with Escherichia coli DH5α [2] (amitrol 10^−12 M, − IPTG).

For `[N-]=[N+]=[N-]` [Azide, azide], the Effect on growth entry in the series with E coli DH5α (azide at mmol/L ranges, compared with B megaterium) is “much less harsh”; in the series with E coli DH5α (nmol/L concentration of azide) it was “inhibitory”; in the series with E coli DH5α (µmol/L concentration of azide), “no inhibition whatsoever”; in the series on B megaterium MTCC 428 (azide 10^−6 to 10^−12 M), “did not impact”; in the series with B megaterium MTCC 428 (azide at mmol/L ranges), “very effective in curbing the growth”. In addition, the Relative growth density in the series with Escherichia coli DH5α [3] (azide 10^−3 M, + IPTG) is given as 24 (3); with Escherichia coli DH5α [3] (azide 10^−3 M, − IPTG) it was 12 (5); in the series on Escherichia coli DH5α [3] (azide 10^−6 M, + IPTG), 79 (5); with Escherichia coli DH5α [3] (azide 10^−6 M, − IPTG), 97 (7); in the series with Escherichia coli DH5α [3] (azide 10^−9 M, + IPTG), 29 (6); in the series with Escherichia coli DH5α [3] (azide 10^−9 M, − IPTG) it was 41 (6). The Relative growth density in the series with Escherichia coli DH5α [3] (azide 10^−12 M, + IPTG) is 32 (3); in the series on Escherichia coli DH5α [3] (azide 10^−12 M, − IPTG), 107 (8).

What is called Ki is a dissociation constant, usually derived from enzyme kinetics or from competition with a known ligand. `CCc1oc2ccccc2c1C(=O)c1ccc(O)cc1` [Bzr, benzarone]: the Ki at CYP2E1 [4] (Ki Competitive, Cheng-Prusoff from IC50, KM 14 µmol/L) is 8.7 µM; at CYP2E1 [4] (Ki Noncompetitive, calculated from IC50 (website)), 71 µM. Further, the “Ki Uncompetitive” value on CYP2E1 [4] (calculated from IC50 (website)) was 62.3 µM. Moreover, on CYP2E1 [4] (initial sampling time), the “Inhibition at 10 nmol/L compared to 1 µmol/L” value was “greater extent of inhibition”.

As to `N[C@@H](Cc1cc(I)c(O)c(I)c1)C(=O)O` [DIT, diiodotyrosine], the “Effect on pNC formation” value at CYP2E1 [4] (10 nmol/L additive) was “enhanced reactions”; at CYP2E1 [4] (high/higher additive concentrations) it was “inhibited pNC formation”.

On to `OO` [H2O2], for which, on CYP2E1 [5], the “Concentration of hydroxylated product, Control, Cyt b 5 + pNP” value is reported as “Nil”; the “Concentration of hydroxylated product, CYP2E1, pNP” value is under 10 nmol/L; the “Concentration of hydroxylated product, CYP2E1, Cyt b 5 + pNP” value was “∼74 nmol/L”; the “Concentration of hydroxylated product, Control, pNP” value is recorded as “Nil”.

Regarding `CCc1oc2ccccc2c1C(=O)c1ccc(OC)cc1` [MeOBzr, methoxybenzarone], the “Ki Uncompetitive” value at CYP2E1 [4] (calculated from IC50 (website)) is 100.9 µM. Moreover, the Ki on CYP2E1 [4] (read-out: Ki Competitive, Cheng-Prusoff from IC50, KM 14 µmol/L) was 14.1 µM; on CYP2E1 [4] (read-out: Ki Noncompetitive, calculated from IC50 (website)) it was 115 µM.

Consider `[O]O` [O2 ^˙−], for which, at CYP2E1 [5], the “Concentration of hydroxylated product, Control, Cyt b 5 + pNP” value is “∼70^b nmol/L”; the “Concentration of hydroxylated product, CYP2E1, pNP” value is reported as “∼104^b nmol/L”; the “Concentration of hydroxylated product, CYP2E1, Cyt b 5 + pNP” value is “∼499^b nmol/L”; the “Concentration of hydroxylated product, Control, pNP” value is “∼88^b nmol/L”.

What is called Kd is the free concentration of one partner at which half of the binding sites on the other are occupied at equilibrium, for simple one-to-one binding. As for `c1ccc2[nH]ncc2c1` [indazole], the Kd with CYP2E1 [6] is 0.005 µM.

For orientation: Km means the concentration of substrate that gives half-maximal velocity. Regarding `O=[N+]([O-])c1ccc(O)cc1` [pNP, para-nitrophenol], the Km on CYP2E1 [4] (read-out: 2E1-pNP KM, substrate constant used for Cheng-Prusoff) worked out at 14 µM.

Source of the values: publication PMC5946624 (Dose-Response, 2018).
